Source: PubChem (several laboratories)
This is a sample that favours compounds with a hit; in the whole collection about 1.3% have one here.
MT1-MMP act inh: blocks activation of human MT1-MMP; HT1080 RFP-PRO-GFP cells, GFP/RFP ratio fluorescence, overnight; percent of plate control window, DMSO zero; GFP/RFP ratio change, % at 20 µM; P50281; 360,000 compounds, 0.061% hits;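 active = GFP/RFP ratio change of at least 30% with cell ATP level not reduced by more than half and red fluorescence within 50% of control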
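system = RFP-PRO-GFP reporter HT1080 cells | dosing = 20 µM single dose, 1% DMSO | timing = overnight cell settling, then overnight compound exposure, 37 °C, 5% CO2 | read-out basis = GFP/RFP fluorescence ratio | controls = DMSO and RFP-L50D-GFP cell wells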
DAGLB inhibitor: blocks human DAGLB lipase activity; 340,000 compounds, 0.059% hits; Q8NCG7; AID 504411; inhibition, % at 5.17 µM; HEK293T DAGLB membrane lysate, EnzChek fluorogenic substrate; in the data active = inhibition above about 34%;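 also: 0% = enzyme with vehicle and 100% = wells lacking enzyme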
ANO1 block: inhibitors of mouse TMEM16A calcium-activated chloride channel. AID 588511. Q8BHY3. normalized B-score (activity score, 25-100; higher = stronger inhibition) at 10 µM. 310,000 compounds, 1.2% hits. HEK293 TMEM16A/YFP iodide influx fluorescence, ionomycin;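 active = ratio plate-corrected score three or more library SD toward inhibition, starting fluorescence score within five deviations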;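 also: score derived from kinetic fluorescence span divided by baseline fluorescence per well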
Target sequence (Q8BHY3 whole entry, looked up): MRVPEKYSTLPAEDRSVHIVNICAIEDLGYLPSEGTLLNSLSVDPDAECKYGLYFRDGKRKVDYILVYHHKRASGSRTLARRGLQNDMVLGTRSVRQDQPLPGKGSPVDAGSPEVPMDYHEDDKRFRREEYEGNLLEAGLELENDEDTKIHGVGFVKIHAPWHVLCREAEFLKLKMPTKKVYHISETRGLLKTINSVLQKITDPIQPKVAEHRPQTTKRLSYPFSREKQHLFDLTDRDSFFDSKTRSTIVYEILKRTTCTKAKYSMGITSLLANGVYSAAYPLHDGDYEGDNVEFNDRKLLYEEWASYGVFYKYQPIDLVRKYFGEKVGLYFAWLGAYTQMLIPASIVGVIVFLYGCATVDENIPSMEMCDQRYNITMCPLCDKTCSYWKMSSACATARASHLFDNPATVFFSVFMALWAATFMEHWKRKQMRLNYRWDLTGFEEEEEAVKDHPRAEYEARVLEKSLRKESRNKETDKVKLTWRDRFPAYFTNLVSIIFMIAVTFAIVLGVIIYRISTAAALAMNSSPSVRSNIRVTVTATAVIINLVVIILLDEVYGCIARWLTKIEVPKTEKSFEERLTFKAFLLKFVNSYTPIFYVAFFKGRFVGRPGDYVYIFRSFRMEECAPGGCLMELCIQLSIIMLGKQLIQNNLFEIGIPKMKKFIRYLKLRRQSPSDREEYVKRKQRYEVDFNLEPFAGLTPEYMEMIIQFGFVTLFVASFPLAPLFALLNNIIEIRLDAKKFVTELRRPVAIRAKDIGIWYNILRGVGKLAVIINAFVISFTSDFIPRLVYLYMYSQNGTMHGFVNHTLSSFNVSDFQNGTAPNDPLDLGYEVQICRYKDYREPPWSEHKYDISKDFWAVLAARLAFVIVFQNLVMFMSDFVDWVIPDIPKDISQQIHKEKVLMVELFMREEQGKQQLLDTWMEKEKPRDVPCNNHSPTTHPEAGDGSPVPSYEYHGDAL
TMEM16A act: activates or potentiates the mouse TMEM16A chloride channel. AID 623877. HEK293 TMEM16A/YFP-H148Q/I152L, iodide quench fluorescence; hits give low values. 340,000 compounds, 0.3% hits. B-score at 10 µM;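 active = fluorescence-ratio B-score plate-corrected deviation score at least 3 library SD below zero, with starting fluorescence score within 5 deviations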;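 also: channel opened by trigger with iodide after compound preincubation; score built on the fluorescence ratio of max minus min over baseline; more negative score means more quench and so TMEM16A activation or potentiation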
Numbers without * were called inactive; i = inactive; nt = not tested or not shown.

SMILES	MT1-MMP act inh	DAGLB inhibitor	ANO1 block	TMEM16A act
C=CCCCN(Cc1ccccc1)S(=O)(=O)c1ccccc1Br	0	-16	25*	-6.2*
Cc1ccc(Cl)cc1N1CCN(C(=O)CSc2nnc3n2C(C)(C)Cc2ccccc2-3)CC1	-12	0	100*	i
Clc1ccc(Cc2ccc(Cl)nn2)c(Cl)c1	-1	-3	i	i
Cc1ccc(S(=O)(=O)N/N=C2/CC(c3ccccc3)Oc3ccccc32)cc1[N+](=O)[O-] (stereo not given)	0	8	100*	i
Cc1cc(C)cc(NC(=S)Nc2ccc(Cl)c(Cl)c2)c1	3	0	100*	-9.6*
Cc1n[nH]c(C)c1CCNC(=O)C1CCC(=O)N(CCc2cccc(F)c2)C1 (stereo not given)	1	-5	i	i
Cc1ccc(S(=O)(=O)N2CCOC2CNC(=O)C(=O)NCCCc2ccccc2)cc1 (stereo not given)	1	-1	i	i
Cc1ccc(-c2noc(CCCC(=O)Nc3cccnc3)n2)cc1	5	1	25*	i
S=C(NCCSCc1ccc(Cl)c(Cl)c1)Nc1ccccc1	-6	-2	100*	i
COc1ccc(S(=O)(=O)N2CCCOC2CNC(=O)C(=O)NCCCn2ccnc2)cc1 (stereo not given)	1	3	i	-7.3*
CCc1ccc(OCCOCC(O)CN2CCN(Cc3ccc(Cl)cc3)CC2)cc1 (stereo not given)	-6	0	100*	i
CCc1ccc(C(C)NC(=S)NC2CCCCC2)cc1 (stereo not given)	1	-6	i	i
COc1ccc(S(=O)(=O)N2CCN(C(=O)c3cc4c(s3)CCCC4)CC2)cc1	14	-3	nt	-34*
O=C(COc1ccc2ccccc2c1)NNC(=O)Nc1ccccc1F	-4	0	i	i
COC(=O)[C@@]1(Cc2ccc(OC)cc2)[C@H]2c3cc(C(=O)N4CCCC4)n(CCc4ccc(OC)c(Br)c4)c3C[C@H]2CN1C(=O)c1ccccc1	-39	nt	nt	nt
O=C(O)Cc1cccc(=O)c(O)c1C(=O)O	-2	1	nt	i
CCN(CCCNC(=O)CCc1nc(-c2ccc(OC)cc2)no1)c1cccc(C)c1	-1	-2	100*	i
Cc1ccc(S(=O)(=O)C[C@@H]2OC[C@H](C(C)C)N2S(=O)(=O)c2ccc(C)cc2)cc1	-3	nt	nt	nt
COc1cccc(-c2cccc(-c3nc(C(=O)NCCCN4CCOCC4)cc4c3[C@H](CCO)N(S(=O)C(C)(C)C)C4)c2)c1 (stereo not given in full)	4	nt	nt	nt
COc1ccc2nc3oc(C(=O)Nc4ccc(OC)c(OC)c4)cc3cc2c1	7	1	i	i
COc1ccc(S(=O)(=O)N2CCCCCC2)cc1C(=O)OCC(=O)NC(C)(C)C	-2	-4	i	-4.7*
NC(=S)N/N=C1\CC(n2nnn(-c3cccc(Cl)c3)c2=S)C2COC1O2 (stereo not given)	4	1	i	-5.6*
Cc1ccc(S(=O)(=O)N2CCCCC2)cc1NC(=O)CSc1ncnc2ccccc12	0	-3	i	i
Cc1cc(F)ccc1S(=O)(=O)Nc1nc2ccccc2nc1Cl	-3	3	i	i
Nc1ncnc2c1ncn2[C@@H]1O[C@H](CCC(=O)NCc2ccccc2)[C@@H](O)[C@H]1O	9	nt	nt	nt
SMILES	MT1-MMP act inh	DAGLB inhibitor	ANO1 block	TMEM16A act
Cc1ccc(/C=C2/C(=O)ON=C2c2ccccc2)o1	-19	10	25*	i
CCCCN1C(=O)c2ccc(C(=O)NC3(C)CCS(=O)(=O)C3)cc2C1=O (stereo not given)	0	0	nt	i
O=C1S/C(=C\c2ccc(O)c([N+](=O)[O-])c2)C(=O)N1Cc1cccc([N+](=O)[O-])c1	6	nt	100*	i
O=c1ccn([C@@H]2O[C@H](CNCC3=Cc4cc(O)ccc4OC3)[C@@H](O)[C@H]2O)c(=O)[nH]1	4	0	nt	nt
CC(CCc1ccccc1)NCc1cccc2ccccc12 (stereo not given)	-1	-6	i	i
C[C@H]1CN=C(Nc2ccccc2)N1CC1CCC1	1	1	i	i
COc1cc(C(C)=O)ccc1Oc1ccc(S(=O)(=O)N2CCOCC2)cn1	3	-1	nt	i
CN1C(C(=O)NCc2cccc(Br)c2)CC2Cn3c(nc4cc(Cl)c(Cl)cc43)C21 (stereo not given)	4	1	i	-4.8*
COc1cccc(-c2coc3c(C)c4oc(=O)c(CCC(=O)O)c(C)c4cc23)c1	7	-6	100*	i
COc1ccc(Nc2ccc(OC)cc2)cc1	38*	nt	i	i
O=C1c2ccccc2C(c2nnnn2Cc2ccccc2)N1C1CC1 (stereo not given)	3	nt	nt	nt
Nc1nc2ncc(C(=O)c3cc(Cl)cc(Cl)c3O)cc2s1	-12	10	i	i
CNS(=O)(=O)c1cccc(C(=O)OCc2cc(=O)oc3c(C)c(O)ccc23)c1	-10	1	100*	i
O=c1cc(-c2ccccc2)[nH]n1-c1ccc([N+](=O)[O-])cc1	18	27	100*	i
COc1ccc(CSc2ccc(S(=O)(=O)N3CCCCC3)cn2)cc1F	-5	0	nt	-23*
N#CC1(Nc2cccc(Cl)c2)CCCC1	1	0	nt	i
CN(C)S(=O)(=O)Oc1cccc(C(=O)Nc2ccc(Cl)cc2)c1	0	-2	100*	i
COc1c2c(c(OC)c3ccccc13)[C@@]1(OC2)O[C@H](CCO)C[C@H](O)[C@H]1O	3	-3	nt	nt
OC[C@@H]1CN(Cc2ccc(-c3ccccc3)cc2)C[C@H](n2cnc3c(NCc4ccco4)ncnc32)O1	15	nt	nt	nt
COc1cc(/C=C2\SC(=O)N(c3cccc(Cl)c3)C2=O)cc([N+](=O)[O-])c1O	19	16	nt	-5.6*
CCCCCOc1ccc(Br)cc1CSC(=N)N	-28	1	nt	-7.7*
CC(C)(Sc1ccc(CCN(CCCCC2CCCCC2)C(=O)NC2CCCCC2)cc1)C(=O)O	4	7	100*	i
COc1cc(NC(=O)COc2ccc(-n3ccnc3)cc2)cc(OC)c1	-7	1	i	i
COC(=O)C1=C(C(=O)OC)[C@]2([C@H]3CC=CCN[C@@H](Cc4ccccc4)C(=O)N3Cc3ccccc3)C=C[C@H]1O2	-5	-1	nt	-10*
Nc1nonc1C(=O)NCCNCc1cc(Br)ccc1OCc1ccccc1F	-2	-2	100*	i
